Measurements reported in ChEMBL document CHEMBL1132488, “On the bioactive conformation of NAN-190 (1) and MP3022 (2), 5-HT(1A) receptor antagonists” (J Med Chem, 1999).
pKi: −log10 of the molar value. Each block holds one molecule with its values, some of them ahead of it.

Legend:
[1] = molecular target: T1, 5-hydroxytryptamine receptor 1A (Rattus norvegicus, UniProt P19327); assay: Ability to displace [3H]8-OH-DPAT from 5-hydroxytryptamine 1A receptor
T1 sequence (P19327 whole entry): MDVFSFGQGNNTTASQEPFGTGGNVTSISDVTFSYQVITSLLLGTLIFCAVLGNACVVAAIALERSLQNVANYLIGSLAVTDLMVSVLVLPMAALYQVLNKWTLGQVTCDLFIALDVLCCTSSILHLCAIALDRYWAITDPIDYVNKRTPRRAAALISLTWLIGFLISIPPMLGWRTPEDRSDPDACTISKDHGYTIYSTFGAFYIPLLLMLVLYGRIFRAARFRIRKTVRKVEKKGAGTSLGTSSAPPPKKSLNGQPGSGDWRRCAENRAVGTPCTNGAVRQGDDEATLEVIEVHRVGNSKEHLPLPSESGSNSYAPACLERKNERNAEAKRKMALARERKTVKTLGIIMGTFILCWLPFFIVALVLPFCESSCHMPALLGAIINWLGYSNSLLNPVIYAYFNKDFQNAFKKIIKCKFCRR
Summary of the method: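 Rat hippocampal membranes, [3H]8-OH-DPAT radioligand. Ki from at least three competition experiments, each with 10–14 drug concentrations run in triplicate. Ki calculated with the Cheng–Prusoff equation.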

[2] = species on record: Rattus norvegicus; assay: Dose Inducing behavioral syndrome(FT: forepaw treading) by the compound in reserpine pretreated rats.; type: functional
Summary of the method: (§1)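 Male Wistar rats (260–300 g), groups of 6, given reserpine 1 mg/kg sc 18 h before test. Compounds given ip as 1% Tween 80 suspension. FBP and FT rated 0–3 in 45-s sessions every 3 min, starting 3 min after dosing. Score summed over 5 periods (max 15 per symptom). Mean ± SEM; Newman–Keuls test.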

[3] = species on record: Rattus norvegicus; assay: Effective dose of the required to inhibit symptoms produced by 8-OH-DPAT; type: functional
Summary of the method: (§2)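 Reserpinized male Wistar rats (reserpine 1 mg/kg sc, 18 h before), groups of 6. Compound given ip in 1% Tween 80 60 min before 8-OH-DPAT 5 mg/kg sc. FBP/FT rated 0–3 at 3, 6, 9, 12 and 15 min after agonist, summed (max 15). Mean ± SEM; Newman–Keuls test; ED50 with range.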

[4] = species on record: Rattus norvegicus; assay: Effect on 8-OH-DAPT- induced behavioral syndrome(FT: forepaw treading) by the compound in reserpine pretreated rats at a dose of 2.; type: functional
[5] = species on record: Rattus norvegicus; assay: Effect on 8-OH-DAPT- induced behavioral syndrome(FBP: flat body posture) by the compound in reserpine pretreated rats at a dose of 2.; type: functional
[6] = species on record: Rattus norvegicus; assay: Effect on 8-OH-DAPT- induced behavioral syndrome(FBP: flat body posture) by the compound in reserpine pretreated rats at a dose of 4.; type: functional; summary of the method: as §2
[7] = species on record: Rattus norvegicus; assay: Effect on 8-OH-DAPT- induced behavioral syndrome(FT: forepaw treading) by the compound in reserpine pretreated rats at a dose of 8.; type: functional; summary of the method: as §2
[8] = species on record: Rattus norvegicus; assay: Induction of behavioral syndrome(FT: forepaw treading) by the compound in reserpine pretreated rats at a dose of 2.; type: functional
[9] = species on record: Rattus norvegicus; assay: Induction of behavioral syndrome(FT: forepaw treading) by the compound in reserpine pretreated rats at a dose of 4.; type: functional
Summary of the method: (§3)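 Male Wistar rats (260–300 g) were given reserpine 1 mg/kg sc in saline 18 h before testing. Test compound was then given alone ip as a 1% Tween 80 suspension (2 mL/kg). FBP and FT were each scored 0–3 and summed (maximum 15). n=6 per group; mean ± SEM; Newman–Keuls test.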

[10] = species on record: Rattus norvegicus; assay: Induction of behavioral syndrome(FT: forepaw treading) by the compound in reserpine pretreated rats at a dose of 8.; type: functional; summary of the method: as §3
[11] = species on record: Rattus norvegicus; assay: Effect on 8-OH-DAPT- induced behavioral syndrome(FBP: flat body posture) by the compound in reserpine pretreated rats at a dose of 8.; type: functional; summary of the method: as §2
[12] = species on record: Rattus norvegicus; assay: Induction of behavioral syndrome(FBP: flat body posture) by the compound in reserpine pretreated rats at a dose of 2.; type: functional; summary of the method: as §1
[13] = species on record: Rattus norvegicus; assay: Induction of behavioral syndrome(FBP: flat body posture) by the compound in reserpine pretreated rats at a dose of 4.; type: functional; summary of the method: as §3
[14] = species on record: Rattus norvegicus; assay: Induction of behavioral syndrome(FBP: flat body posture) by the compound in reserpine pretreated rats at a dose of 8.; type: functional; summary of the method: as §3
[15] = tested on: Rattus norvegicus; assay: Induction of LLR(lower lip retraction) by the compound in rats at a dose of 8 mg/kg; type: functional
Summary of the method: (§4)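 Male Wistar rats, groups of 6, given compound alone ip as 1% Tween 80 suspension. Lower incisor visibility scored 0/0.5/1 at 15, 30 and 45 min after dosing, summed (max 3 per rat). Mean ± SEM versus vehicle, Newman–Keuls test; ED50 with range.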

[16] = tested on: Rattus norvegicus; assay: Effect on 8-OH-DPAT-Induced LLR(lower lip retraction) in rats at a dose of 16 mg/kg; type: functional
Summary of the method: (§5)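 Male Wistar rats, groups of 6. Compound given ip in 1% Tween 80 45 min before 8-OH-DPAT 1 mg/kg sc. Lower incisor visibility scored 0/0.5/1 at 15, 30 and 45 min after agonist, summed (max 3). Mean ± SEM; Newman–Keuls test; ED50 with range.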

[17] = tested on: Rattus norvegicus; assay: Effect on 8-OH-DPAT-Induced LLR(lower lip retraction) in rats at a dose of 4 mg/kg; type: functional; summary of the method: as §5
[18] = tested on: Rattus norvegicus; assay: Effect on 8-OH-DPAT-Induced LLR(lower lip retraction) in rats at a dose of 8 mg/kg; type: functional; summary of the method: as §5
[19] = tested on: Rattus norvegicus; assay: Induction of LLR(lower lip retraction) by the compound in rats at a dose of 4 mg/kg; type: functional; summary of the method: as §4
[20] = tested on: Rattus norvegicus; assay: Induction of LLR(lower lip retraction) by the compound in rats at a dose of 16 mg/kg; type: functional; summary of the method: as §4
[21] = species on record: Rattus norvegicus; assay: Effect on 8-OH-DAPT- induced behavioral syndrome(FT: forepaw treading) by the compound in reserpine pretreated rats at a dose of 4.; type: functional; summary of the method: as §2
[22] = species on record: Rattus norvegicus; assay: Dose inhibiting 8-OH-DPAT-induced behavioral syndrome(FBP: flat body posture) by the compound in reserpine pretreated rats.
[23] = species on record: Rattus norvegicus; assay: Dose Inducing behavioral syndrome(FT: forepaw treading) by the compound in reserpine pretreated rats; type: functional; summary of the method: as §1
[24] = species on record: Rattus norvegicus; assay: Dose Inducing behavioral syndrome(FBP: flat body posture) by the compound in reserpine pretreated rats; type: functional; summary of the method: as §1
[25] = species on record: Rattus norvegicus; assay: Effect on 8-OH-DAPT- induced behavioral syndrome(FT: forepaw treading) by the compound in reserpine pretreated rats at a dose of 16; type: functional; summary of the method: as §2
[26] = species on record: Rattus norvegicus; assay: Effect on 8-OH-DAPT- induced behavioral syndrome(FT: forepaw treading) by the compound in reserpine pretreated rats at a dose of 4; FT mean score; type: functional; summary of the method: as §2
[27] = species on record: Rattus norvegicus; assay: Effect on 8-OH-DAPT- induced behavioral syndrome(FBP: flat body posture) by the compound in reserpine pretreated rats at a dose of 16; FBP mean score; type: functional; summary of the method: as §2
[28] = species on record: Rattus norvegicus; assay: Effect on 8-OH-DAPT- induced behavioral syndrome(FBP: flat body posture) by the compound in reserpine pretreated rats at a dose of 4; FBP mean score; type: functional; summary of the method: as §2
[29] = species on record: Rattus norvegicus; assay: Effect on 8-OH-DAPT- induced behavioral syndrome(FT: forepaw treading) by the compound in reserpine pretreated rats at a dose of 8; FT mean score; type: functional; summary of the method: as §2
[30] = species on record: Rattus norvegicus; assay: Induction of behavioral syndrome(FT: forepaw treading) by the compound in reserpine pretreated rats at a dose of 16; FT mean score; type: functional; summary of the method: as §3
[31] = species on record: Rattus norvegicus; assay: Induction of behavioral syndrome(FT: forepaw treading) by the compound in reserpine pretreated rats at a dose of 4; FT mean score; type: functional; summary of the method: as §3
[32] = species on record: Rattus norvegicus; assay: Induction of behavioral syndrome(FT: forepaw treading) by the compound in reserpine pretreated rats at a dose of 8; FT mean score; type: functional; summary of the method: as §3
[33] = species on record: Rattus norvegicus; assay: Effect on 8-OH-DAPT- induced behavioral syndrome(FBP: flat body posture) by the compound in reserpine pretreated rats at a dose of 8; FBP mean score; type: functional; summary of the method: as §2
[34] = species on record: Rattus norvegicus; assay: Induction of behavioral syndrome(FBP: flat body posture) by the compound in reserpine pretreated rats at a dose of 16; FBP mean score; type: functional; summary of the method: as §1
[35] = species on record: Rattus norvegicus; assay: Induction of behavioral syndrome(FBP: flat body posture) by the compound in reserpine pretreated rats at a dose of 4; FBP mean score; type: functional; summary of the method: as §3
[36] = species on record: Rattus norvegicus; assay: Induction of behavioral syndrome(FBP: flat body posture) by the compound in reserpine pretreated rats at a dose of 8; type: functional; summary of the method: as §3
[37] = tested on: Rattus norvegicus; assay: Induction of LLR(lower lip retraction) by the compound in rats at a dose of 16 mg/kg; LLR score; type: functional; summary of the method: as §4
[38] = tested on: Rattus norvegicus; assay: Induction of LLR(lower lip retraction) by the compound in rats at a dose of 4 mg/kg; LLR score; type: functional; summary of the method: as §4
[39] = tested on: Rattus norvegicus; assay: Induction of LLR(lower lip retraction) by the compound in rats at a dose of 8 mg/kg; LLR score; type: functional; summary of the method: as §4
[40] = species on record: Rattus norvegicus; assay: Effective dose required to induce LLR(lower lip retraction); type: functional; summary of the method: as §4

pKi [1]: 8.40
Structure (SMILES): COc1ccccc1N1CCN(CCCCN2C(=O)[C@H]3CCCC[C@H]3C2=O)CC1
ED50 [2]: 2.6 mg/kg | ED50 [3]: 7.5 mg/kg | FT mean score [4]: 3.8 | FBP mean score [5]: 8.3 | FBP mean score [6]: 6.7 | FT mean score [7]: 0.5 | FT mean score [8]: 0.2 | FT mean score [9]: 0.2 | FT mean score [10]: 0.2 | FBP mean score [11]: 5.5 | FBP mean score [12]: 0.1 | FBP mean score [13]: 0.2 | FBP mean score [14]: 0.2 | LLR score [15]: 0.5 | LLR score [16]: 0.7 | LLR score [17]: 1.7 | LLR score [18]: 1.3 | LLR score [19]: 0.5 | LLR score [20]: 0.8 | FT mean score [21]: 3.5 | ED50 [22]: 3.2 mg/kg

pKi [1]: 6.45
Structure (SMILES): O=C1c2ccccc2C(=O)N1CCCCN1CCc2ccccc2C1

pKi [1]: 7.33
Structure (SMILES): COc1ccccc1N1CCN(C2CCCC(n3nnc4ccccc43)C2)CC1 (configuration not stated)
ED50 [23]: 7 mg/kg | ED50 [24]: 11 mg/kg | FT mean score [25]: 0.8 | FT mean score [26]: 9.6 | FBP mean score [27]: 6.2 | FBP mean score [28]: 12.5 | FT mean score [29]: 3.5 | FT mean score [30]: 0.1 | FT mean score [31]: 0.1 | FT mean score [32]: 0.3 | FBP mean score [33]: 7 | FBP mean score [34]: 1 | FBP mean score [35]: 0.6 | FBP mean score [36]: 0.5 | LLR score [37]: 1.6 | LLR score [38]: 0.9 | LLR score [39]: 1.3 | ED50 [40]: 8 mg/kg
